ABCB1 block = ABCB1 efflux pump inhibitors, primary screen, cell-based, multiplex, flow cytometry, ABCG2 counter-screen; CCRF-Adr cells, JC-1 efflux; actives 0.067% (n = 190,000); AID 1326, 2008; inhibition, % at 6.6 µM; ATP-dependent translocase ABCB1 (Homo sapiens), P08183; in the data active means inhibition above about 40%;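 further: 0% = vehicle and 100% = reference inhibitor; higher value means more JC-1 retained so stronger ABCB1 efflux block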
TRPML3 ag = human TRPML3 channel agonists, primary screen, cell-based, HEK293 TRPML3-YFP, Fluo-8 calcium fluorescence, 3 µM; actives 0.29% (n = 220,000); 100% = the carbachol control signal; Mucolipin-3 (Homo sapiens), Q8TDD5; activation, % at 3 µM;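 active means activation above its plate's cutoff, the mean activation of the plate's test wells plus 3 SD, cut at about 12% in these data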;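 further: 0% = DMSO only wells and 100% = carbachol wells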
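Test system: TRPML3-YFP stable HEK293 cells. Doses: single point at 3 µM. Incubation: dye loading 1 h 37 °C then 30 min ambient, 125 s read. Signal: Fluo-8 calcium dye fluorescence, ex 470-495, em 515-575 nm. Measure: percent activation from peak-to-basal fluorescence ratio, scaled between DMSO and carbachol.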
ROMK mod = ROMK potassium channel modulators, primary screen, cell-based, thallium flux, MLSMR library | ATP-sensitive inward rectifier potassium channel 1 (Homo sapiens), P48048 | Tet-inducible ROMK, thallium flux fluorescence; actives lie on both sides | B-score at 10 µM | actives 2% (n = 130,000) | AID 1918, 2009;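 active means signal ratio slope over the read window, or its plate-corrected B-score, at least 3 SD from the plate mean, either direction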;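 further: B-score of the F/F0 ratio slope over 7 to 12 s after thallium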
zfTRPN1 agonist = zebrafish TRPN1 channel agonists, primary screen, cell-based, HEK293, calcium fluorescence; actives 0.18% (n = 220,000); HEK293 zebrafish TRPN1-YFP, Fluo-8 calcium fluorescence; 100% = response to 87 µM carbachol; AID 1424, 2008; activation, % at 3 µM; transient receptor potential cation channel N1 (TRPN1/NompC), Danio rerio;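 active means activation above its plate's cutoff, the mean activation of test wells on that plate plus 3 SD, cut at about 19% in these data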;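 further: 0% = DMSO alone and 100% = 87 µM carbachol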
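Control set: carbachol 87 µM as high control, DMSO as low control; system: HEK293 stable line with zebrafish TRPN1-YFP; read-out: % activation versus carbachol response; detection: intracellular calcium fluorescence with Fluo-8; doses: single test compound dose, 3 µM nominal, 0.3% DMSO; schedule: dye 1 h 37 °C plus 30 min RT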
ABCG2 block = ABCG2 efflux pump inhibitors, primary screen, multiplex with ABCB1, IgMXP3 cells, flow cytometry | JC-1 efflux | AID 1325, 2008 | inhibition, % at 6.6 µM | Broad substrate specificity ATP-binding cassette transporter ABCG2 (Homo sapiens), Q9UNQ0 | actives 0.1% (n = 190,000);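 active means inhibition above 80%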;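 further: 0% = DMSO and 100% = nicardipine control wells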
Target sequence (Q9UNQ0 whole entry, looked up): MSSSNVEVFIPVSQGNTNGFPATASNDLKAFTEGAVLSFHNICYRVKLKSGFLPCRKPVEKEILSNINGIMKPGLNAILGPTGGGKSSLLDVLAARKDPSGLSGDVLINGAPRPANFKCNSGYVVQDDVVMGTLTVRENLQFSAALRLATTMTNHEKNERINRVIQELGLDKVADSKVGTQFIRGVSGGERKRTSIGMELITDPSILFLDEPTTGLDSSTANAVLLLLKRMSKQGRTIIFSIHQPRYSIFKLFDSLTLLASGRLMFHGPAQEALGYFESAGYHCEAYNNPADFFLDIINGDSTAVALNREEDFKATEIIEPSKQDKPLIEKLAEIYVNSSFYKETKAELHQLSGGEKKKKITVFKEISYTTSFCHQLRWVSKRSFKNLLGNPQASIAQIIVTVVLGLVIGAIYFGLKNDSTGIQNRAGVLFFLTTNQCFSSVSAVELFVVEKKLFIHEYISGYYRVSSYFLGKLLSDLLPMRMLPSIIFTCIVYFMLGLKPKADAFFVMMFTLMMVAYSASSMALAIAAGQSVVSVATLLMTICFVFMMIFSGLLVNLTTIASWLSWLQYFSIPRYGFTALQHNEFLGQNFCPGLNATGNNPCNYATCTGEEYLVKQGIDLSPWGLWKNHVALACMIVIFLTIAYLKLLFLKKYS
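material = IgMXP3 (ABCG2) plus far-red-tagged CCRF-Adr (ABCB1) cells | amount = 3 million cells/mL, equal mix of both lines | also added = JC-1 transporter substrate | dosing = one concentration, 6.6 µM final | schedule = 10 min at 25 °C | measured by = flow cytometric JC-1 green MFI at 530 nm | read-out basis = percent efflux inhibition, scaled nicardipine 100% to DMSO 0%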
Biofilm kill mix = clotrimazole potentiators killing C. albicans biofilm, primary screen, 4-compound mixtures. C. albicans biofilm persisters + clotrimazole, fluorescence viability; primary screen in compound mixtures of four per well. inhibition, % at 7.6 µM. actives 0.02% (n = 120,000);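 active means inhibition above 30.3% in the primary screen of four-compound pools, then above 30% when the compound was retested; inconclusive means passed the primary limit but could not be retested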;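 further: compounds exposed to preformed 24 h biofilms for 48 h; 0% = untreated biofilm control and 100% = clotrimazole plus chlorhexidine kill blank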
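System: C. albicans CAF4-2 wild-type biofilms; Medium: RPMI/MOPS medium, pH 7.0; Reagent: Clotrimazole, 50 µg/mL; Times: biofilm formation 24 h, compound exposure 48 h, 37 °C; Detection: 2-h Alamar Blue fluorescence, 535/590 nm excitation/emission; Evaluation: percent inhibition of biofilm viability.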
ROMK hit retest = ROMK channel modulator hit retest, confirmation, cell-based, thallium flux, duplicate, resupplied hits; shares compounds with ROMK mod; fluorescence ratio; active compounds read low; normalized thallium flux (F/F0 slope) at 10 µM; actives 54% (n = 3,000);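 active means Flux at 10 µM at least 3 SD below or above vehicle control mean in one or both replicates; inconclusive means no clear call, values can overlap the other calls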
Active calls of the source: *. The sample as a whole holds a higher share of hits than the screen did.

O=C1CCCc2nc3c(cc21)C(O)Oc1ccccc1-3 (centres undefined) was read as ABCB1 block 0, TRPML3 ag 1, zfTRPN1 agonist -1, ABCG2 block 0, Biofilm kill mix -1 and ROMK hit retest 0.075.
`Cc1cccc(NC(=O)CCCn2c(=S)[nH]c3ccccc3c2=O)c1` gave ABCB1 block 0, TRPML3 ag -1, ROMK mod -1.1, zfTRPN1 agonist -1, ABCG2 block 8 and Biofilm kill mix 13.
For COC(=O)c1c(C)oc2ccc(NS(=O)(=O)c3cccs3)cc12 the results were ABCB1 block 0, TRPML3 ag 0, ROMK mod -4*, zfTRPN1 agonist -1, ABCG2 block 1 and ROMK hit retest inconclusive.
For O=C(O)c1ccc(CS(=O)(=O)c2cccc(C(F)(F)F)c2)o1 the results were ABCB1 block 1, TRPML3 ag 1, zfTRPN1 agonist 1, ABCG2 block 4 and ROMK hit retest 0.078.
`O=c1c2ccccc2c(C=Nc2ccc(O)cc2)c(O)n1Cc1ccccc1` gave TRPML3 ag 0, ROMK mod -4.6*, zfTRPN1 agonist 1, Biofilm kill mix 10 and ROMK hit retest 0.041*.
Screening COc1cc(C2Oc3ccccc3C=C2[N+](=O)[O-])cc(OC)c1OC (centres undefined) returned TRPML3 ag 1, ROMK mod -7*, zfTRPN1 agonist 0, Biofilm kill mix 13 and ROMK hit retest 0.033*.
For Cc1nc(SCCOc2ccccc2F)[nH]c(=O)c1Cc1ccccc1 the results were ABCB1 block 0, TRPML3 ag 0, ROMK mod 0.25, zfTRPN1 agonist -1, ABCG2 block 9 and Biofilm kill mix 14.
For Cc1ccc2nc(=O)c(NNc3ccccc3)cnc2c1 the results were ABCB1 block -3, TRPML3 ag 0, ROMK mod 6.6*, zfTRPN1 agonist 0, ABCG2 block 19, Biofilm kill mix 12 and ROMK hit retest 0.11*.
Screening CCOC(=O)C1C(c2ccc([N+](=O)[O-])cc2)C2C(=O)NN=C2CC1(C)O (centres undefined) returned TRPML3 ag 2, ROMK mod -0.18, zfTRPN1 agonist 1 and Biofilm kill mix 30.
`CCOc1cc(S(=O)(=O)n2nc(C)cc2C)ccc1Br` gave ABCB1 block 2, TRPML3 ag 0, zfTRPN1 agonist 0, ABCG2 block 2 and Biofilm kill mix 6.
`Cc1ccccc1Cn1nc(C)c(NC(=O)/C=C/c2cnn(C)c2C)c1C` gave ABCB1 block 1, TRPML3 ag 0, ROMK mod 0.29, zfTRPN1 agonist 0, ABCG2 block 11 and Biofilm kill mix 12.
Screening Cc1[nH]nc2c1C(c1ccoc1)C(C#N)=C(N)O2 (centres undefined) returned ABCB1 block 1, TRPML3 ag 0, ROMK mod -3.2, zfTRPN1 agonist 0 and ABCG2 block 5.
Screening O=C1c2cccc3c(N4CCCCC4)ccc(c23)C(=O)N1c1ccccc1O returned ABCB1 block 4, TRPML3 ag 18*, ROMK mod -5.2*, zfTRPN1 agonist 36*, ABCG2 block 13, Biofilm kill mix 10 and ROMK hit retest 0.051*.
COc1ccc(CNC(=O)C/C(C)=N/NC(=O)COc2ccc(C)cc2Br)cc1 was read as ABCB1 block 0, TRPML3 ag 0, ROMK mod 3.4*, zfTRPN1 agonist -1, ABCG2 block 0, Biofilm kill mix 2 and ROMK hit retest 0.074.
`CCOC(=O)Cn1cc(/C=N/NC(=O)c2cc3ccccc3o2)c2ccccc21` gave TRPML3 ag 0, zfTRPN1 agonist -1, Biofilm kill mix 4 and ROMK hit retest 0.075.
For Cc1oc2cc(OCc3cnn(-c4ccccc4)c3)ccc2c(=O)c1Oc1ccccc1F the results were ABCB1 block 0, TRPML3 ag 1, ROMK mod 0.65, zfTRPN1 agonist -1, ABCG2 block 4 and Biofilm kill mix 14.
`O=C(NC1CCCCCC1)C1CCCN(S(=O)(=O)c2cccs2)C1` (centres undefined) gave ABCB1 block 1, TRPML3 ag 0, zfTRPN1 agonist 1, ABCG2 block 3 and ROMK hit retest inconclusive.
Cc1cccc(Cc2c(C)nc3c(C(=O)N4CCN(Cc5ccc6c(c5)OCO6)CC4)cnn3c2C)c1 was read as ABCB1 block -1, TRPML3 ag 0, zfTRPN1 agonist 1, ABCG2 block -5 and ROMK hit retest 0.046*.
For C/C(N)=C(/C#N)C(=O)CSc1nc2ccccc2c(=O)n1Cc1ccc(C)cc1 the results were ABCB1 block 2, TRPML3 ag 0, ROMK mod 0.25, zfTRPN1 agonist -1, ABCG2 block 3 and Biofilm kill mix 9.
`Cc1cc(C(=O)CSc2nnc(-c3cccs3)n2Cc2ccccc2)c(C)n1C` gave ABCB1 block 5, TRPML3 ag 0, ROMK mod -1, zfTRPN1 agonist -1 and ABCG2 block 5.
`O=C(CSc1ncn[nH]1)Nc1nc(-c2ccccc2)cs1` gave ABCB1 block 0, TRPML3 ag 1, zfTRPN1 agonist 2 and ABCG2 block 2.
For COC(=O)C(NC(C)=O)(Nc1ccc(C)cn1)C(F)(F)F (centres undefined) the results were TRPML3 ag 0, zfTRPN1 agonist 3 and Biofilm kill mix 12.
For CCOc1ccccc1C1C(C#N)=C(N)Oc2cc(N)ccc21 (centres undefined) the results were ABCB1 block 0, TRPML3 ag 2, ROMK mod -4.2*, zfTRPN1 agonist 1, ABCG2 block 0 and ROMK hit retest 0.053*.
Screening COc1ccccc1NC(=O)c1sc2nc(Cc3ccccc3)cc(C(F)(F)F)c2c1N returned ABCB1 block 2, TRPML3 ag 1, ROMK mod -5.5*, zfTRPN1 agonist -1, ABCG2 block 3 and ROMK hit retest 0.048*.
